Measurements from different studies.
Compare with care: the assays were run in different laboratories.
Action: inhibitor
CYP1A2: Cytochrome P450 1A2 (CYP1A2, Homo sapiens, UniProt P05177)
SLCO1B1: Solute carrier organic anion transporter family member 1B1 (SLCO1B1, Homo sapiens, UniProt Q9Y6L6)

For `CC(C)(O)[C@@H]1CC[C@](C)([C@H]2[C@@H](O)C[C@@]3(C)[C@@H]4C[C@H](O[C@@H]5O[C@H](CO)[C@@H](O)[C@H](O)[C@H]5O)[C@H]5C(C)(C)[C@@H](O[C@@H]6OC[C@@H](O)[C@H](O)[C@H]6O)CC[C@@]56C[C@@]46CC[C@]23C)O1`, the IC50 was greater than 200 µM (CYP1A2; enzyme activity; human, liver microsomes).
`CSc1ccccc1C(=O)NCCn1cc(C(=O)NCc2cccc(C)n2)c(=O)c2cc3c(cc21)OCO3` has an IC50 of greater than 100 µM (CYP1A2; enzyme activity; human, liver microsomes; 20 min, without NADPH, with preincubation).
The inhibition of `NC/C(=C\F)COc1cccc(Cn2c(=S)[nH]c(=O)c3[nH]cnc32)c1` is reported as less than 50% (SLCO1B1; transporter uptake; 30 µM).
`O=C(CCCCCCC(=O)Nc1ccccc1)NO` gave an IC50 of 7.28 µM (CYP1A2; enzyme activity, fluorescence).
The IC50 of `O=C(O)COc1cccc(-c2nc(Nc3ccc4[nH]ncc4c3)c3ccccc3n2)c1` is reported as 0.39 µM (SLCO1B1; transporter uptake, radiometric).
`CC(=O)O[C@H]1[C@H](O[C@H]2CC[C@]34C[C@]35CC[C@]3(C)[C@@H]([C@@]6(C)CC[C@@H](C(C)(C)O)O6)[C@@H](O)C[C@@]3(C)[C@@H]5C[C@H](O[C@@H]3O[C@H](CO)[C@@H](O)[C@H](O)[C@H]3O)[C@H]4C2(C)C)OC[C@@H](OC(C)=O)[C@@H]1O` has an IC50 of greater than 200 µM (CYP1A2; enzyme activity; human, liver microsomes).
With `CSc1ccccc1C(=O)NCCn1cc(C(=O)NCc2cccc(C)n2)c(=O)c2cc3c(cc21)OC(F)(F)O3` the IC50 was greater than 100 µM (CYP1A2; enzyme activity; human, liver microsomes; 20 min, without NADPH, with preincubation).
With `CC[C@H](C)[C@@H]([C@@H](CC(=O)N1CCC[C@H]1[C@H](OC)[C@@H](C)C(=O)N[C@@H](Cc1ccccc1)C(=O)NCCCO)OC)N(C)C(=O)[C@@H](NC(=O)[C@H](C(C)C)N(C)C)C(C)C` the Ki was 21.8 µM (Cytochrome P450 3A4 (CYP3A4, Homo sapiens, UniProt P08684); enzyme activity).
